Experimental data: PMC7528620 (Clinical cancer research : an official journal of the …, 2019)

Tests used:
[1] = Plasma pharmacokinetics, study INCB 57643-101; format: in vivo, human; conditions: for half-life: human, plasma
In short: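 Plasma PK used noncompartmental analysis in patients given ≥1 dose with ≥1 PK sample, dosed orally at 8, 12 or 16 mg QD continuously. Steady-state oral clearance (CLss/F) and terminal half-life are reported as mean with SD.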

[2] = Effect of a high-fat meal on PK of INCB057643; format: in vivo, human
In short: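 Steady-state plasma PK was compared within 12 patients, each dosed orally once daily in the fasted state and with a high-fat meal. Parameters (Tmax, Cmax, AUCtau) came from noncompartmental analysis. The fed/fasted ratio of geometric means is reported with its 90% CI.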

[3] = test system: patients with advanced malignancies; test: Safety and tolerability, phase 1/2 study INCB 57643-101; format: in vivo; conditions: for TRAEs (any): all treatment groups; for TRAE thrombocytopenia: incl. platelet counts decreased
advanced malignancies = test: Objective response assessment, study INCB 57643-101; format: in vivo, human; conditions: for reduction in spleen size by manual palpation: one MF patient
In short: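 Open-label phase 1/2 study in adults (≥18 y) with relapsed/refractory advanced malignancies. Oral dosing was 8–16 mg QD, continuous, as monotherapy (escalation; expansion at 12 mg QD) or from 8 mg QD combined with standard-of-care agents, in 21- or 28-day cycles. Response was assessed with malignancy-specific criteria in patients with ≥1 dose, measurable/evaluable baseline disease and ≥1 post-baseline assessment.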

[4] = test system: coagulation factor VII (Factor VII); test: Olink multiplex proximity extension assay of patient plasma; format: in vivo, human; conditions: cycle 1 day 8
In short: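 Plasma from 80 patients dosed orally at 8, 12 or 16 mg QD was collected at baseline (cycle 1 day 1) and on treatment (cycle 1 day 8, cycle 2 day 1, cycle 4 day 1). About 1,012 proteins were profiled by multiplex proximity extension assay. Factor VII is expressed as fold-change versus baseline.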

[5] = Part 2 TGA, 12 mg QD, 86 patients
[6] = Part 3, 8 mg QD in combination with SOC agents, 13 patients

CN1C(=O)C(C)(C)Oc2c(-c3cn(C)c(=O)c4[nH]ccc34)cc(S(C)(=O)=O)cc21 [INCB057643]
half-life ([1]; oral): ~10 h | half-life ([1]; po): 11.1 h | oral clearance CLss/F, mean [SD] ([1]; overall, oral dosing, patients): 11.1 [4.97] L/h | fed vs. fasted geometric mean ratio of Cmax ([2]; 90% CI 0.78–1.01): 0.89 | fed vs. fasted geometric mean ratio of AUCtau ([2]; 90% CI 0.99–1.29): 1.13 | increase of geometric mean AUCtau by high-fat meal ([2]; fed vs fasted): 13% | lowering of geometric mean Cmax by high-fat meal ([2]; fed vs fasted): 11% | patients requiring dose interruptions and/or reductions due to AEs ([3]; 16 mg QD cohort, cycles 1 and 2): 50% | patients with ≥1 any grade TRAE ([3]; 134 enrolled patients): 86% | tolerability of the 16 mg QD dose ([3]; Part 1 TGA): not tolerated | DLTs ([3]; Part 1 TGA, grade 3 increased INR, 16 mg QD cohort of 8 patients): 1 DLT | TRAEs leading to dose interruptions ([3]; Part 2 TGA, 12 mg QD): 35% | TRAEs leading to dose reductions ([3]; Part 2 TGA, 12 mg QD): 11% | patients with a grade 3/4 TRAE [3, 5]: 36% | patients with a serious TRAE [3, 5]: 13% | patients with a grade 3/4 TRAE ([3]; Part 2 TGB, 12 mg QD, 5 patients): 40% | patients requiring dose interruption ([3]; Part 2 TGB, 12 mg QD, febrile neutropenia and thrombocytopenia): 20% | TRAEs leading to dose interruptions [3, 6]: 6 patients | TRAEs leading to dose reductions [3, 6]: 4 patients | incidence of TRAE anemia ([3]; any grade): 14% | incidence of TRAE decreased appetite ([3]; any grade): 22% | incidence of TRAE diarrhea ([3]; any grade): 16% | incidence of TRAE dysgeusia ([3]; any grade): 16% | incidence of TRAE fatigue ([3]; any grade): 30% | incidence of TRAE hyperglycemia ([3]; any grade): 13% | incidence of TRAE nausea ([3]; any grade): 30% | incidence of TRAE thrombocytopenia ([3]; any grade): 32% | incidence of TRAE vomiting ([3]; any grade): 16% | patients with treatment-related INR increased events ([3]; any grade): Seven | TRAEs (any) ([3]; any grade, n = 134): 115 (86) n (%) | TRAE anemia ([3]; any grade, n = 134): 19 (14) n (%) | TRAE decreased appetite ([3]; any grade, n = 134): 30 (22) n (%) | TRAE diarrhea ([3]; any grade, n = 134): 21 (16) n (%) | TRAE dysgeusia ([3]; any grade, n = 134): 22 (16) n (%) | TRAE fatigue ([3]; any grade, n = 134): 40 (30) n (%) | TRAE hyperglycemia ([3]; any grade, n = 134): 18 (13) n (%) | TRAE nausea ([3]; any grade, n = 134): 40 (30) n (%) | TRAE vomiting ([3]; any grade, n = 134): 21 (16) n (%) | TRAE thrombocytopenia ([3]; any grade, n = 134): 43 (32) n (%) | MTD per protocol definition ([3]; at 16 mg QD): not reached | incidence of TRAE INR increased ([3]; grade ≥3): 2% | incidence of TRAE anemia ([3]; grade ≥3): 10% | incidence of TRAE dehydration ([3]; grade ≥3): 2% | incidence of TRAE diarrhea ([3]; grade ≥3): 2% | incidence of TRAE hyperglycemia ([3]; grade ≥3): 3% | incidence of TRAE hyponatremia ([3]; grade ≥3): 2% | incidence of TRAE nausea ([3]; grade ≥3): 2% | incidence of TRAE syncope ([3]; grade ≥3): 2% | incidence of TRAE vomiting ([3]; grade ≥3): 2% | TRAEs (any) ([3]; grade ≥3, n = 134): 48 (36) n (%) | TRAE anemia ([3]; grade ≥3, n = 134): 14 (10) n (%) | TRAE decreased appetite ([3]; grade ≥3, n = 134): 0 (0) n (%) | TRAE diarrhea ([3]; grade ≥3, n = 134): 2 (2) n (%) | TRAE dysgeusia ([3]; grade ≥3, n = 134): 0 (0) n (%) | TRAE fatigue ([3]; grade ≥3, n = 134): 1 (1) n (%) | TRAE hyperglycemia ([3]; grade ≥3, n = 134): 4 (3) n (%) | TRAE nausea ([3]; grade ≥3, n = 134): 2 (2) n (%) | TRAE vomiting ([3]; grade ≥3, n = 134): 2 (2) n (%) | TRAE thrombocytopenia ([3]; grade ≥3, n = 134): 24 (18) n (%) | deaths deemed related to treatment ([3]; human, in vivo): 2 deaths | deaths during the study ([3]; human, in vivo): 17 deaths | discontinuation, primary reason adverse event ([3]; n = 134): 20 (15) n (%) | discontinuation, primary reason death ([3]; n = 134): 9 (7) n (%) | patients requiring dose reductions ([3]; overall): 11% | patients who discontinued treatment due to TRAEs ([3]; overall): 11% | patients with objective responses (advanced malignancies; 134 patients): 6 patients | patients who maintained SD for ≥6 months (advanced malignancies; all with solid tumors): 6 patients | duration of complete response (advanced malignancies; follicular lymphoma patient, 8 mg QD, ongoing at data cutoff): > 2 years | patients with SD as best response (advanced malignancies; in vivo): Twenty-seven | patients with progressive disease as best response (advanced malignancies; in vivo): Forty-one | discontinuation, primary reason disease progression (advanced malignancies; n = 134): 76 (57) n (%) | reduction in spleen size by manual palpation (advanced malignancies; 8 mg QD + ruxolitinib): 77% | reduction in spleen size by manual palpation (advanced malignancies; 12 mg QD monotherapy): 92.5% | Factor VII mean [SEM] fold decrease vs. baseline ([4]; 8 mg): −0.32 [0.10] | Factor VII mean [SEM] fold decrease vs. baseline ([4]; 12 mg): −0.53 [0.14] | Factor VII mean [SEM] fold decrease vs. baseline ([4]; 16 mg): −0.53 [0.33]
